In brackets after ≈: the same amount, converted by molar mass. Activity calls are given as the source filed them. The calls are words filed in the database; no cut-off is given here.
How the values were obtained:
HeLa [1] = experiment: Antiproliferative activity against human HeLa cells assessed as cell viability after 96 hrs by CellTiter96 assay; format: functional, cell-based
K562 = experiment: Antiproliferative activity against human K562 cells assessed as cell viability after 96 hrs by CellTiter96 assay; format: functional, cell-based; settings: K562, 96 h
[2] = Oral bioavailability in Sprague-Dawley rat at 20 mg/kg compound formulated with 1% methylcellulose in water by LC-MS/MS analysis; format: ADME, organism-based; settings: in vivo
Outline: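 Male Sprague–Dawley rats, n = 3. Blood drawn by preimplanted catheter over 24 h; plasma separated at 4 °C and deproteinated with acetonitrile. Drug measured by LC–MS/MS; parameters obtained by noncompartmental analysis.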

[3] = Solubility of the compound in phosphate buffered saline containing 1% DMSO at pH 7.4 after 2 hrs by HPLC analysis; format: physicochemical
MDA-MB-231 = experiment: Antitumor activity against human MDA-MB-231 cells xenografted in BALB/c nu/nu mouse assessed as tumor volume at 20 mg/kg, iv qd for 28 days relative to control; format: functional
Outline: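 Female BALB/c nu/nu mice, 5–8 weeks old, implanted subcutaneously in the right flank with 1 × 10⁷ MDA-MB-231 cells in matrigel. Dosing began at about 100 mm³ mean tumour volume; 5 mice/group. Arms: vehicle (5% DMSO, 10% Cremophor in water) IV once daily, 20 mg/kg IV once daily, or 150 mg/kg PO twice daily, for 28 days. Caliper volumes and body weight every 2 days; T/C on day 28.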

[4] = molecular target: T1, Kinetochore protein NDC80 homolog (Homo sapiens) (UniProt O14777); experiment: Inhibition of Hec1/Nek2 interaction in human K562 cells assessed as induction of Nek2 degradation at 10 nM after 24 hrs by western blot analysis; format: cell-based
T1 sequence (whole entry): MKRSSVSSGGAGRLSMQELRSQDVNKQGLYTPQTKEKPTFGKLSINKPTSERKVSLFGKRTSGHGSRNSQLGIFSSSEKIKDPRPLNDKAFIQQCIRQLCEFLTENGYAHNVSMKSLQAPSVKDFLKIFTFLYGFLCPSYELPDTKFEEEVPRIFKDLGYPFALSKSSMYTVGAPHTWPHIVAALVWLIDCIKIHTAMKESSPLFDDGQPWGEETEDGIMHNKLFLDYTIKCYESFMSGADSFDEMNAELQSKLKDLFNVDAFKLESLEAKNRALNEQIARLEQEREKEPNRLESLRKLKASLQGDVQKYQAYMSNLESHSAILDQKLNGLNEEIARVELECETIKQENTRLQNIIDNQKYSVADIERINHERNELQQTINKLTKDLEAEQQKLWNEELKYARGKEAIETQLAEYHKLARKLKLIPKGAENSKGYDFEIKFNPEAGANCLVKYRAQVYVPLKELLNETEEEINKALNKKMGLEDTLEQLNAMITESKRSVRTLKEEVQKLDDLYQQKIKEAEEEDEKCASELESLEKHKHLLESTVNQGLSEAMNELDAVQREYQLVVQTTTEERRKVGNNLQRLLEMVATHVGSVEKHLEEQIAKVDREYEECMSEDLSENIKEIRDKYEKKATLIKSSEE
Outline: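 K562 cells exposed to DMSO or to 10, 100 or 1000 nM for 24 h. Nek2 and Hec1 detected by western blot in SDS sample buffer lysates, with actin as loading control and ECL detection.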

[5] = molecular target: T1, Kinetochore protein NDC80 homolog (Homo sapiens); experiment: Inhibition of Hec1/Nek2 interaction in human MDA-MB-468 cells assessed as reduction in Hec1 level at 100 nM by western blot analysis; format: cell-based
Outline: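 MDA-MB-468 cells treated with compound at 100 nM, with or without MG132 at 500 nM. Lysates made in SDS sample buffer, run on SDS-PAGE and blotted to PVDF. Primary antibodies applied in 3% BSA-TBST, with HRP secondaries and enhanced chemiluminescence detection for Hec1 and Nek2.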

[6] = molecular target: T1, Kinetochore protein NDC80 homolog (Homo sapiens); experiment: Inhibition of Hec1/Nek2 interaction in human K562 cells assessed as reduction in coimmunoprecipitated Hec1 level at 100 nM after 16 hrs by co-immunoprecipitation assay in presence of 500 nM proteasome inhibitor MG132; format: cell-based
MDA-MB-468 [7] = experiment: Induction of mitotic abnormalities in human MDA-MB-468 cells assessed as increase in proportion of cells displaying multipolar spindles after 48 hrs by immunofluorescent staining based microscopy; format: functional, cell-based
MDA-MB-468 [8] = experiment: Induction of mitotic abnormalities in human MDA-MB-468 cells assessed as proportion of cells displaying multipolar spindles at 100 nM after 48 hrs by immunofluorescent staining based microscopy (reference value: […]); format: functional
MDA-MB-468 [9] = experiment: Induction of mitotic abnormalities in human MDA-MB-468 cells assessed as proportion of cells displaying chromosomal misalignment at 10 nM after 48 hrs by immunofluorescent staining based microscopy (reference value: 21.4%); format: functional
MDA-MB-468 [10] = experiment: Induction of mitotic abnormalities in human MDA-MB-468 cells assessed as proportion of cells displaying chromosomal misalignment at 1000 nM after 48 hrs by immunofluorescent staining based microscopy (reference value: 21.4%); format: functional
HeLa [11] = experiment: Growth inhibition of human HeLa cells; format: functional
HCT-116 = experiment: Growth inhibition of human HCT116 cells; format: functional
HepG2 = experiment: Growth inhibition of human HepG2 cells; format: functional
[12] = Growth inhibition of human WI38 cells; format: cell-based; settings: WI-38 cells
[13] = Growth inhibition of human HAoSMC cells; format: cell-based
[14] = molecular target: Serine/threonine-protein kinase Nek2 (Homo sapiens, UniProt P51955); experiment: Inhibition of Nek2 (unknown origin)
Chain of Serine/threonine-protein kinase Nek2 (P51955 whole entry): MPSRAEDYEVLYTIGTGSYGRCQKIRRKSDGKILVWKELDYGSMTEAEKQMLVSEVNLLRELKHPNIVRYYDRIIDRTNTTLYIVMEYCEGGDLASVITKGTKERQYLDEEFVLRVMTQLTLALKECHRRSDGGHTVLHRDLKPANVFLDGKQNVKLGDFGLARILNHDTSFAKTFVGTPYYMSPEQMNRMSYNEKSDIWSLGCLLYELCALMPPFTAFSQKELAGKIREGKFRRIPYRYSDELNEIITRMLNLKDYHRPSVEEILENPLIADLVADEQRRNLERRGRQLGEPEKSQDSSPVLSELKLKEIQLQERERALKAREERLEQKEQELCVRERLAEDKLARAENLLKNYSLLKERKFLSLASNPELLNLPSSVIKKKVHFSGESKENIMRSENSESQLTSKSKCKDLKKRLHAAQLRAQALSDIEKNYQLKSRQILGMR

Aurora kinase B = Aurora kinase B (Homo sapiens, UniProt Q96GD4); experiment: Inhibition of aurora B (unknown origin) assessed as [33P] incorporation in substrate by TopCount microplate scintillation counting analysis
[15] = molecular target: Phosphatidylinositol 4,5-bisphosphate 3-kinase catalytic subunit alpha isoform (Homo sapiens, UniProt P42336); experiment: Inhibition of PI3K alpha (unknown origin) assessed as [33P] incorporation in substrate by TopCount microplate scintillation counting analysis
[16] = molecular target: Phosphatidylinositol 4,5-bisphosphate 3-kinase catalytic subunit beta isoform (Homo sapiens, UniProt P42338); experiment: Inhibition of PI3K beta (unknown origin) assessed as [33P] incorporation in substrate by TopCount microplate scintillation counting analysis
Chain of Phosphatidylinositol 4,5-bisphosphate 3-kinase catalytic subunit beta isoform (P42338 whole entry, canonical isoform): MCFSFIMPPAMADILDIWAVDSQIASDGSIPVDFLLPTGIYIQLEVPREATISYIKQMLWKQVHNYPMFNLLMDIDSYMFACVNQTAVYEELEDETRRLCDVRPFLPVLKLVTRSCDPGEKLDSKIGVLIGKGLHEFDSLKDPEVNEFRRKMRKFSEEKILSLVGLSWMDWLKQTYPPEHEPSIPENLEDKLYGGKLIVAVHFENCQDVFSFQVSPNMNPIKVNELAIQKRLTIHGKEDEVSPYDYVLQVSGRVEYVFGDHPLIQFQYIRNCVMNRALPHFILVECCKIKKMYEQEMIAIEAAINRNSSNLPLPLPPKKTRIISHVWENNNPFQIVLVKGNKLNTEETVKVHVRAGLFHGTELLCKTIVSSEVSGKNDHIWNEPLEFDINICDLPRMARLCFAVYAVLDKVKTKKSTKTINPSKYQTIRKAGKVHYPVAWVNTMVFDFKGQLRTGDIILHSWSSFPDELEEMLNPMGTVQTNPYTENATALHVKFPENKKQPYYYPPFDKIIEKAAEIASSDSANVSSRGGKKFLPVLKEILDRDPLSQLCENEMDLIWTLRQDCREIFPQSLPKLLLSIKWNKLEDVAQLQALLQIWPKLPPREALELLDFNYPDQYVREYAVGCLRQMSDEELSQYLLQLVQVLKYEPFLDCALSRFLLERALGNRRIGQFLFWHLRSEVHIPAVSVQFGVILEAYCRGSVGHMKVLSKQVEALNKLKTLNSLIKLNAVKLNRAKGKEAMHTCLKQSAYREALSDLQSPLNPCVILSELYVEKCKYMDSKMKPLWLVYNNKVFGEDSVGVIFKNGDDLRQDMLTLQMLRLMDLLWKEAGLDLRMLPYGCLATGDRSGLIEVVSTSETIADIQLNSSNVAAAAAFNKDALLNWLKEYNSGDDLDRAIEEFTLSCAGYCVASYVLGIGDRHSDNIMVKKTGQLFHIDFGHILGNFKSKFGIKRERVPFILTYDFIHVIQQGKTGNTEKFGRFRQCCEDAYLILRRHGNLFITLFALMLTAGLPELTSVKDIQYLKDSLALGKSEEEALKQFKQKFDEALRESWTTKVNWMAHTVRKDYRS

[17] = molecular target: Platelet-derived growth factor receptor beta (Homo sapiens, UniProt P09619); experiment: Inhibition of PDGFR-beta (unknown origin) assessed as [33P] incorporation in substrate by TopCount microplate scintillation counting analysis
[18] = molecular target: Epidermal growth factor receptor (Homo sapiens, UniProt P00533); experiment: Inhibition of EGFR (unknown origin) assessed as [33P] incorporation in substrate by TopCount microplate scintillation counting analysis
Chain of Epidermal growth factor receptor (P00533 whole entry): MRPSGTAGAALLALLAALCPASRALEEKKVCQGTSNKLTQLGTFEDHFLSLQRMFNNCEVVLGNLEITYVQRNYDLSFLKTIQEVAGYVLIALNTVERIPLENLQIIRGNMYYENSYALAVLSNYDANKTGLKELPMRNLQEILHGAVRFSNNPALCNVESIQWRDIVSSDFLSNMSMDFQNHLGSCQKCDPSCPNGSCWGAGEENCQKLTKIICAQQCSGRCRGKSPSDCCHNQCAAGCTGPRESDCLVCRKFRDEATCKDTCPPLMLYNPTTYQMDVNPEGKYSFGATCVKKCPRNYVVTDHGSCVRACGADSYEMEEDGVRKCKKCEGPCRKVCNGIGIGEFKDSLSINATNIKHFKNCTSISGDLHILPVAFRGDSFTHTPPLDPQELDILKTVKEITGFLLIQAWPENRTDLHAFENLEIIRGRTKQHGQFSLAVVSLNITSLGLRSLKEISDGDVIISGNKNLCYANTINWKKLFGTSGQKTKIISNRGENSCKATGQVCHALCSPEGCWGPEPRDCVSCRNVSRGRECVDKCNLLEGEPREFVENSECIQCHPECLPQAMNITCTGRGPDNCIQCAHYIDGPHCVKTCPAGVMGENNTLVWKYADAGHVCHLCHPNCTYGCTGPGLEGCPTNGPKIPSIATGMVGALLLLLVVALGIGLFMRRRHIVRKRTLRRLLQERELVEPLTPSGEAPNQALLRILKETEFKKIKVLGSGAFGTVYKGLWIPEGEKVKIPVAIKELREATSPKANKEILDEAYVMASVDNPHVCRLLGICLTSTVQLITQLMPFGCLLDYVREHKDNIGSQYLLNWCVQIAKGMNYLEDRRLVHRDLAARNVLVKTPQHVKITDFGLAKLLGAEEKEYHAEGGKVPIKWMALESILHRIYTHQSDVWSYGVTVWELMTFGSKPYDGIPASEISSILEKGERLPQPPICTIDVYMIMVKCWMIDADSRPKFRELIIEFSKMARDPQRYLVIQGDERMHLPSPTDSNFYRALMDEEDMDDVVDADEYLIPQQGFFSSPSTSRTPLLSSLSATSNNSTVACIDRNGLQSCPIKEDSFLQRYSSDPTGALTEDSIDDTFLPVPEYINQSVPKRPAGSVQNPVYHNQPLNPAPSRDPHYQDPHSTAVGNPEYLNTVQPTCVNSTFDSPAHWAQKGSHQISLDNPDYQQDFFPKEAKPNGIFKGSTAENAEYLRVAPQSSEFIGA

[19] = molecular target: Insulin-like growth factor 1 receptor (Homo sapiens, UniProt P08069); experiment: Inhibition of IGF-1R (unknown origin) assessed as [33P] incorporation in substrate by TopCount microplate scintillation counting analysis
Chain of Insulin-like growth factor 1 receptor (P08069 31-736 limits assumed): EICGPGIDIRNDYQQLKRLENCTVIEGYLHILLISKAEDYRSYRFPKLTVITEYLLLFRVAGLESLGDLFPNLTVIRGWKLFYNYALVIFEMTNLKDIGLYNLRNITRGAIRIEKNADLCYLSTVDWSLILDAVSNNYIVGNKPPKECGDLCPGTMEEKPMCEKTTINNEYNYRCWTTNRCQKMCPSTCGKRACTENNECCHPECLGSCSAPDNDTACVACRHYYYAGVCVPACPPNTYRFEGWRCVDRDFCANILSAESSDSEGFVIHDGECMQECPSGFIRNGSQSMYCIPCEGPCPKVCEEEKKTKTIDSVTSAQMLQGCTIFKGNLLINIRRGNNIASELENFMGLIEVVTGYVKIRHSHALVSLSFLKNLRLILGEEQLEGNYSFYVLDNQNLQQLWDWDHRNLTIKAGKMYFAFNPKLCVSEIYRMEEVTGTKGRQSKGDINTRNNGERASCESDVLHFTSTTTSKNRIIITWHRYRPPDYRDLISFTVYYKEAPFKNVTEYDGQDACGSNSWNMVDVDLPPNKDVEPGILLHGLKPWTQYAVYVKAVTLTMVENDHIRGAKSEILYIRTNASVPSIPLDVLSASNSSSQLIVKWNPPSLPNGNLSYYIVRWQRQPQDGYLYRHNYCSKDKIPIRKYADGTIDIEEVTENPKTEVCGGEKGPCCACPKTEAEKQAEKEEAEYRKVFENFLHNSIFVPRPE
Chain of Insulin-like growth factor 1 receptor (P08069 741-1367 limits assumed): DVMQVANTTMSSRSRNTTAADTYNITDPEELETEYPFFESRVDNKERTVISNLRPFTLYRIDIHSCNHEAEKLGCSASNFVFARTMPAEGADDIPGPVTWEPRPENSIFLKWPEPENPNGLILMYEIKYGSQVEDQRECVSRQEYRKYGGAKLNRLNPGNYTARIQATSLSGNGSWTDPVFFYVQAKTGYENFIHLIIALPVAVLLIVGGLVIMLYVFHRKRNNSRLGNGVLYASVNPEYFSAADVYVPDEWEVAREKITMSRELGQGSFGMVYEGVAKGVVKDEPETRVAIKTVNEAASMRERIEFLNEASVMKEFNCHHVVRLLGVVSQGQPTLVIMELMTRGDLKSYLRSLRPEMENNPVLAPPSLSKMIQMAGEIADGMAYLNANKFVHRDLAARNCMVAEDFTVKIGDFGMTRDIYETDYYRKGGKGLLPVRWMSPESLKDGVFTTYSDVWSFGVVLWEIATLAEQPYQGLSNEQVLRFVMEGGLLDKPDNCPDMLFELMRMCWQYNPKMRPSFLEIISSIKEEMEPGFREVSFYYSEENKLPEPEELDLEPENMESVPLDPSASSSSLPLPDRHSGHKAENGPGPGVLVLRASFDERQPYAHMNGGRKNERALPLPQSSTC

[20] = molecular target: Receptor-type tyrosine-protein kinase FLT3 (Homo sapiens, UniProt P36888); experiment: Inhibition of FLT3 (unknown origin) assessed as [33P] incorporation in substrate by TopCount microplate scintillation counting analysis
Chain of Receptor-type tyrosine-protein kinase FLT3 (P36888 whole entry): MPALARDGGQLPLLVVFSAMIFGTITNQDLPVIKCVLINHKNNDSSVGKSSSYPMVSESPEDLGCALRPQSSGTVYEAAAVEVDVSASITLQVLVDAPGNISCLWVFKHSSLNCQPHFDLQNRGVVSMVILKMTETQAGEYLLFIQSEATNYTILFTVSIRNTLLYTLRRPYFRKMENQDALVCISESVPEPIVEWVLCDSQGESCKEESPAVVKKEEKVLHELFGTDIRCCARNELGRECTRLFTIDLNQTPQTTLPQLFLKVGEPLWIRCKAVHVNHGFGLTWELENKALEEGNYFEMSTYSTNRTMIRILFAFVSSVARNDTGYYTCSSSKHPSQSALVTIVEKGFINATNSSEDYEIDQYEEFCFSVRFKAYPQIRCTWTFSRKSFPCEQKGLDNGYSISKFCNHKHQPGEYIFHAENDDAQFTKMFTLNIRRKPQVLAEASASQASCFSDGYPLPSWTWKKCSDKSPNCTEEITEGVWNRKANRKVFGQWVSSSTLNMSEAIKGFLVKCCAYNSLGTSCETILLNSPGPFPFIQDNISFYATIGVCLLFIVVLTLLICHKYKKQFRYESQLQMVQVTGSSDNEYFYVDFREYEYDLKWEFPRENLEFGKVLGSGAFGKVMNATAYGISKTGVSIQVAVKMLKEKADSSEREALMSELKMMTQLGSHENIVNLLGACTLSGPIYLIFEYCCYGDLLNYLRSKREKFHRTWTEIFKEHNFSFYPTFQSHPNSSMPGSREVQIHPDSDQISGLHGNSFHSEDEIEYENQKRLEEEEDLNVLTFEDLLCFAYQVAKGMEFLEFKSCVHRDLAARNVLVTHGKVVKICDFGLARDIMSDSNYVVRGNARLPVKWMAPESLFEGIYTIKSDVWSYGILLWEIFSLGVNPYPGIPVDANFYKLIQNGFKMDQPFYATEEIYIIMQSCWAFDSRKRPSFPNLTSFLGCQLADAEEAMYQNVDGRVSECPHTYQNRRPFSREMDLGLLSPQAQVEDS

IC50 (HeLa [1]): 0.0427 µM | IC50 (K562): 0.0163 µM | bioavailability [2]: 4.6% | solubility kinetic at 2 h [3]: 0.19 µM (≈ 0.0854 µg/mL) | Activity [4]: inactive | inhibition [5]: Active | inhibition [6]: Active | GI50 (HeLa [11]): 0.0228 µM | GI50 (HCT-116): 0.0341 µM | GI50 (HepG2): 0.191 µM | IC50 [14]: > 10 µM | IC50 (Aurora kinase B): > 10 µM | IC50 [15]: > 10 µM | IC50 [16]: > 10 µM | IC50 [17]: > 10 µM | IC50 [18]: > 10 µM | IC50 [19]: > 10 µM | IC50 [20]: > 10 µM
SMILES: COc1ccc(Oc2cc(C)c(-c3csc(NC(=O)c4ccnc(F)c4)n3)c(C)c2)cc1
T/C (MDA-MB-231): 32% | Activity (MDA-MB-468 [7]): Dose-dependent effect | Activity (MDA-MB-468 [8]): 29.1% | Activity (MDA-MB-468 [9]): 23.9% | Activity (MDA-MB-468 [10]): 20% | GI50 [12]: > 9 µM | GI50 [13]: > 9 µM
